14-3-3 Bad PPI = disrupts binding of bovine 14-3-3 zeta to phospho-Bad peptide. P63103. TR-FRET 14-3-3zeta/Dy647-pBad peptide displacement, 1 h. inhibition, % at 21.7 µM. actives 0.71% (n = 220,000);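 active = inhibition above about 70%, limit read from the data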;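 also: 0% = full 14-3-3 plus peptide FRET controls and 100% = background without 14-3-3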
Wee1 stabilizer = inhibitors of human Wee1 degradation. P30291. actives 1.2% (n = 220,000). reporter increase, % at 5 µM. HeLa Luc-Wee1K328M stability, luciferase luminescence; 100% = proteasome inhibitor MG132 effect. AID 1321;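 active = activation above the mean of all tested compounds plus 3 SD, set per screening run, cut at about 8.8% in these data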;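 also: cells exposed to compound for 20 h before luminescence read; 0% = DMSO alone and 100% = MG132 at 30 µM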
NCF1 inh = inhibitors of human p47phox binding. p47phox/p22phox peptide binding, fluorescence polarization, 2 h. inhibition, % at 24.7 µM. P14598. actives 0.53% (n = 220,000). AID 1274;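 also: 0% = p47phox with labelled peptide and 100% = labelled peptide alone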
Target sequence (P14598 whole entry, looked up): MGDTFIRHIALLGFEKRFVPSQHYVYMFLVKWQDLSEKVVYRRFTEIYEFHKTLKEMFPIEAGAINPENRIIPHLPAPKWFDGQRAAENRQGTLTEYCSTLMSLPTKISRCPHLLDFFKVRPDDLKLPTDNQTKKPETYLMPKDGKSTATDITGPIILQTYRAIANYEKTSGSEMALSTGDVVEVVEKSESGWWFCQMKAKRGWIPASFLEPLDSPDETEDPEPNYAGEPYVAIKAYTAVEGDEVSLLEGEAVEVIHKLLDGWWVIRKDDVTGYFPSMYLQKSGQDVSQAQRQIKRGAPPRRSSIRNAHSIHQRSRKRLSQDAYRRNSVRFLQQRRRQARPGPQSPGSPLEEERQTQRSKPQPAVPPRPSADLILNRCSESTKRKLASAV
RBBP9 inhibitor = human RBBP9 hydrolase inhibition. actives 0.2% (n = 220,000). recombinant RBBP9, FP-Rh probe fluorescence polarization. O75884. inhibition, % at 7.94 µM;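 active = inhibition above the campaign mean of all tested compounds plus 3 SD, cut at about 14% in these data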;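 also: plate controls were DMSO wells with RBBP9 for no effect and wells lacking RBBP9 protein for full effect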
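Test system: recombinant human RBBP9; Timing: 30 min then 45 min, 25 °C; Detection: fluorescence polarization; Control set: RBBP9 with DMSO as uninhibited control, no-protein wells as full inhibition; Compound dosing: one concentration, 7.94 µM nominal, 0.794% DMSO; Probe or stimulus: FP-Rh activity-based probe, 375 nM before mixing.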
eIF4E 4G PPI = inhibitors of eIF4E and eIF4G interaction in translation initiation; TR-FRET eIF4E-eIF4GI(517-606) binding, 2 h; actives 0.37% (n = 220,000); P63073+Q04637; inhibition, % at 21.7 µM;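 also: 0% = full FRET control wells and 100% = background wells lacking eIF4GI fragment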
* hit, by the source's call; . = no result given; + = active, no number; [ ] = another dose, or the depositor's remark. Most compounds without a hit are left out; they make up all but 2.8% or so of the library.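 The calls were made as follows, unless noted: active = inhibition above about 30% (limit read from the data); inactive = the rest.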

SMILES | 14-3-3 Bad PPI | Wee1 stabilizer | NCF1 inh | RBBP9 inhibitor | eIF4E 4G PPI
CCc1nnc(NC(=O)CSc2ncnc3c2oc2ccccc23)s1 | 73* | -2 | -2 | -8 | -11
Oc1ccc(N=Nc2n[nH]c(-c3ccc(Cl)cc3)n2)cc1 | 4 | 0 | -21 | -6 | -1
CCCCn1c(=N)n(CC(=O)c2ccc(OC)cc2)c2ccccc21 | -4 | -2 | 3 | -4 | 83*
O=C(NCCc1ccccc1)C(=O)NCc1ccncc1 | -10 | 2 | -11 | -3 | 3
CC(=O)Nc1nc(C)c(-c2csc(Nc3cccc([N+](=O)[O-])c3)n2)s1 | 87*[fluorescence artefact?] | -2 | -12 | 1 | -84
C=CCOc1ccccc1CNCc1ccc(F)cc1 | -2 | 2 | -3 | 1 | 2
O=C(Nc1nc(-c2cc3ccccc3oc2=O)cs1)c1ccc(Br)o1 | 79*[fluorescence artefact?] | -1 | -13 | -8 | 7
CC1CCc2c(C(=O)NCc3ccccn3)csc2C1 (stereo unspecified) | -6 | 9.0* | 14 | 0 | -3
Cc1ccc(C)c(OC(=O)c2cncc(Br)c2)c1 | 4 | -2 | 1 | -8 | 3
O=C(Nc1ccccc1)Nc1csc2ccccc12 | 3 | 10* | -4 | 5 | -8
C#CCOCCOCCOCCNc1nc(N2CCN(C(=O)Cn3cc(CCCN=C(N)N)nn3)CC2)nc(N2CCN(C(=O)[C@H]([C@@H](C)CC)n3cc(CCCN=C(N)N)nn3)CC2)n1 | 86* | -1 | 13 | -3 | 6
CC(C)(C)c1nc(CN2CCOCC2)cc(CN2CCOCC2)c1O | 79* | -3 | 8 | -3 | 8
O=S(=O)(c1ccccc1)N1CCN(S(=O)(=O)c2ccccc2)C1 | -7 | -2 | -3 | -5 | -1
Cc1cccc(N=Nc2c(C)c(C#N)c(O)[nH]c2=O)c1 | -9 | 0 | 79* | -4 | -1
Cc1c(Nc2nc(-c3cccc([N+](=O)[O-])c3)cs2)c(=O)n(-c2ccccc2)n1C | 88* | -2 | 4 | -4 | -4
N#CC(C(N)=O)=C1CCCCC1 | 5 | 3 | 75* | -3 | 6
Cc1ccnc(NS(=O)(=O)c2cc(C(F)(F)F)ccc2Cl)c1 | -1 | 2 | -11 | 3 | 0
O=C(COn1nnc2ccccc21)NCC1CCCCC1 | 3 | -1 | 2 | 1 | -5
O=C(CC(c1ccccc1)c1ccccc1)Nc1ccc(Cl)cn1 | 6 | 1 | -9 | -6 | 6
CC(C)c1ccc(CN2CCC(C(=O)NCc3cccnc3)CC2)cc1 | 74* | 0 | -1 | -5 | 75*
Brc1ccc(-c2nnc3ccc(Nc4ccccc4)nn23)cc1 | 25 | -1 | -6 | 1 | -6
COc1ccccc1/C=C/C1(C(=O)NC2CCCC2)CC(=O)N1c1ccccc1 (stereo unspecified) | -5 | -2 | -9 | -1 | -1
O=C(Oc1c(Br)cc(C(=S)N2CCOCC2)cc1Br)c1ccc(Cl)cc1 | 0 | -2 | -7 | -10 | 49*
CC1(C)C(C=C(Cl)Cl)C1C(=O)N(Cc1cccc(Cl)c1)C1CCS(=O)(=O)C1 (stereo unspecified) | 0 | 3 | -24 | -2 | 4
COc1ccc(/C=N/NC(=O)CCc2n[nH]c(=O)[nH]c2=O)cc1OC | -5 | 4 | -6 | -5 | -2
SMILES | 14-3-3 Bad PPI | Wee1 stabilizer | NCF1 inh | RBBP9 inhibitor | eIF4E 4G PPI
O=C(CSc1nnc(-c2ccncc2)o1)NC1CCCCC1 | 4 | 6 | -7 | -8 | -1
Fc1ccc2nc(Nc3ccccc3)sc2c1 | 2 | 11* | -12 | -1 | -1
c1ccc2c(c1)oc1c(Nc3ccc4c(c3)OCO4)ncnc12 | 51 | 0 | -3 | -10 | -5
COCCNC(=O)CN(c1cc(C(F)(F)F)ccc1Cl)S(C)(=O)=O | -3 | 10* | -7 | -1 | 0
COc1ccc(C(=O)NC(=S)Nc2ccc(Cc3ccncc3)cc2)cc1 | 81* | -3 | -21 | -4 | -1
O=C(O)Cn1cccc1C(=O)c1ccccc1 | 6 | 9.2* | -11 | -4 | 3
O=C(CCS(=O)(=O)CCN1CCOCC1)NCNC(=O)CCS(=O)(=O)CCN1CCOCC1 | -12 | -1 | -8 | -3 | -1
Cc1ccc(SCCNC(=O)c2ccc(CN3CCOCC3)cc2)cc1 | -8 | -3 | 2 | -3 | 3

High-throughput results (PubChem)
